From PubChem
OX1R antag-1: OX1R (human) antagonism; O43613; OX1R-expressing cells, FRET antagonist read-out; inhibition, % at 6.6 µM; 330,000 compounds, 1.8% hits; AID 485270; in the data active means inhibition mostly above about 38%, no sharp cut-off; inactive means mostly below about 40%
TAAR1 ag: human TAAR1 agonism | Q96RJ0 | CHO RD-HGA16 TAAR1, Fluo-8 calcium fluorescence; vehicle wells 0%, saturating PEA agonist 100% | activation, % at 3 µM | 360,000 compounds, 0.99% hits;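 active means activation above the mean activation of all test compounds in the run plus 3 SD, cut at about 38% in these data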
Target sequence (Q96RJ0 whole entry, looked up): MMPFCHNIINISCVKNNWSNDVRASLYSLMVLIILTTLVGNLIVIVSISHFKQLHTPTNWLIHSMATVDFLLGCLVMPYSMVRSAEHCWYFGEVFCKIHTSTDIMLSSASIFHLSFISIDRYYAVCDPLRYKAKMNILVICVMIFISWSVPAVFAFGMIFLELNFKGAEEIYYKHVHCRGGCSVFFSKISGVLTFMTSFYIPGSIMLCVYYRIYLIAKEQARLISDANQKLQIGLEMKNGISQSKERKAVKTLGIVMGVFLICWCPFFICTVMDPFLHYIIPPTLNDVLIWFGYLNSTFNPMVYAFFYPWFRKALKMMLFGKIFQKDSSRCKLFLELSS
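Test system: RD-HGA16 (CHO) cells co-expressing Gα16 and hTAAR1 / Benchmarks: DMSO vehicle as 0%, PEA at EC100 as 100% / Repeats: no replicates (n 1) / Measure: % activation from peak over basal fluorescence ratio, DMSO-to-PEA scaled / Timing: 17-24 h plating, Fluo-8 75 min 37 °C, 30 min RT / Technique: kinetic Fluo-8 calcium fluorescence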
CHO parental Ca: counter-screen for OX1R antagonists: effect in parental CHO cells; parental CHO-K1, ATP-induced calcium, Fluo-8 fluorescence; inhibition, % at 5.6 µM; 330,000 compounds, 0.63% hits;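 active means inhibition above that plate's mean sample inhibition plus 3 SD, cut at about 26% in these data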
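Assay system: parental CHO cells; Read-out basis: percent inhibition of ATP-evoked calcium rise, normalized to controls; Benchmarks: ATP and no-ATP DMSO wells; Compound dosing: single nominal dose of 5.6 µM per compound; Signal: Fluo-8 calcium dye fluorescence; Also added: ATP as calcium-mobilizing challenge; Repeats: singlicate.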
TAAR1 antagonist: antagonists of human TAAR1. Q96RJ0. CHO RD-HGA16 TAAR1, Fluo-8 calcium fluorescence, antagonist. inhibition, % at 3 µM. 360,000 compounds, 1.5% hits;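 active means inhibition above a per-plate cutoff, the mean inhibition of test compounds on that plate plus 3 SD, cut at about 49% in these data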
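System: RD-HGA16 CHO cells with stable hTAAR1 and Gα16 | Probe or stimulus: EC80 β-phenethylamine stimulus | Dosing: 3 µM, single point | Times: Dye loading 75 min at 37 °C, then 30 min room temperature | Measured by: Fluo-8 calcium-sensitive fluorescence | Read-out basis: % inhibition of agonist calcium response | Replicates: n of 1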
OX1R antag-2: blocks the human orexin 1 receptor. O43613. CHO/OX1R cells, Fluo-8 calcium fluorescence, orexin A. inhibition, % at 5 µM. 330,000 compounds, 0.43% hits;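 active means inhibition above its plate's threshold, mean inhibition of all tested compounds on the plate plus 3 SD, cut at about 37% in these data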
GPR7 antagonist: blocks human GPR7 receptor signaling | P48145 | inhibition, % at 4.4 µM | GPR7-expressing cells, fluorescence antagonist assay | 290,000 compounds, 1.1% hits | AID 1861; in the data active means inhibition above about 16%, passing the limit was not always enough;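 further: cells stimulated with the agonist NPW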
Large screens that a line does not name were inactive; ! = not active in a repeat. Sampled rows, rich in hits. Any-hit rate of the full collection: about 4.6%.

CC1=C(C(=O)Nc2cccc(C(=O)N3CCN(c4cccc(C(F)(F)F)c4)CC3)c2)SCCO1	CHO parental Ca 40.0, TAAR1 antagonist 55.7, OX1R antag-2 62.1
O=c1c2c([N+](=O)[O-])cc([N+](=O)[O-])cc2nc2ccccn12	OX1R antag-1 73.2
COc1ccc(-c2[nH]nc3nc(N4CCN(C(=O)c5ccoc5)CC4)cc(C(F)(F)F)c23)cc1	TAAR1 antagonist 49.1 (no result: OX1R antag-1, CHO parental Ca, OX1R antag-2, GPR7 antagonist)
Cc1ccc(S(=O)(=O)N(C)c2ccc(OCC(=O)Nc3nc4c(ccc5ccccc54)s3)cc2)cc1	none
Cc1ccnc(Sc2ccc([N+](=O)[O-])cc2[N+](=O)[O-])n1	OX1R antag-1 67.5
NC(=O)/C(=C\c1ccc([N+](=O)[O-])o1)c1ccco1	none (no result: OX1R antag-1, CHO parental Ca, OX1R antag-2, GPR7 antagonist)
O=C(Cc1ccc(Cl)cc1)Nc1ccc(SC(F)F)cc1	TAAR1 antagonist 55.2
Cc1cc(CNC(=O)C(C)n2cc([N+](=O)[O-])cn2)c2ccccc2n1 (stereo unspecified)	OX1R antag-1 69
CCC(C)NC(=O)COC(=O)c1cc([N+](=O)[O-])ccc1Sc1nc(C)cs1 (stereo unspecified)	OX1R antag-1 54
O=C(c1ccco1)N1CCN(c2c([N+](=O)[O-])nn(-c3ccc(Cl)cc3)[n+]2[O-])CC1	OX1R antag-1 42
Cc1ccc(S(C)(=O)=O)cc1S(=O)(=O)Nc1cccc(Cl)c1	none
CCOCCCNC(=O)C1(O)c2cc(Br)ccc2NC(=O)N1c1ccc(OCC)cc1 (stereo unspecified)	none
O=C(CCCC1=NS(=O)(=O)c2ccccc2N1)N1CCN(c2ccc(Cl)cc2)CC1	none
O=C(CN1C(=O)S/C(=C\c2ccc(F)cc2)C1=O)Nc1cccc(S(=O)(=O)NCc2ccco2)c1	none
COc1c(C)cc(C(O)c2ncc(-c3cccc4ccccc34)[nH]2)cc1C (stereo unspecified)	none (no result: OX1R antag-1, CHO parental Ca, OX1R antag-2, GPR7 antagonist)
O=C(c1cc(-c2ccccn2)nc2ccccc12)N1CCN(c2ncccn2)CC1	none
O=C1c2c(O)cccc2Cc2cccc(O)c21	TAAR1 antagonist 103.6 (no result: GPR7 antagonist)
CC1CC(C)CN(C(=O)c2cc(-c3ccncc3)nc3ccccc23)C1 (stereo unspecified)	none (no result: GPR7 antagonist)
CCOC(=O)N1CCN(S(=O)(=O)c2cccc3ccc(C)nc23)CC1	none
CC1CCC(C(C)C)C(OC(=O)Cn2c(-c3ccc(Br)cc3)[n+](C)c3ccccc32)C1 (stereo unspecified)	CHO parental Ca 30!, GPR7 antagonist 74
CCN(CC(=O)Nc1cc(Cl)ccc1C)C(=O)C1CCCCC1	none
O=C(CCN1CCC(c2ccccc2)C1)c1ccccc1 (stereo unspecified)	none (no result: TAAR1 ag, TAAR1 antagonist)
O=C(NC1CCN(C(=O)NCc2ccccc2)CC1)c1ccco1	none
O=C(N/N=C/c1ccco1)c1cc([N+](=O)[O-])cc([N+](=O)[O-])c1	OX1R antag-1 63.6
CCCOc1cccc(-c2cc(C(=O)N/N=C/c3cccnc3)c3ccccc3n2)c1	TAAR1 antagonist 54 (no result: OX1R antag-1, CHO parental Ca, OX1R antag-2)
CC(=O)Oc1ccc(CN2C(=O)C(CCc3ccccc3)ON=C2c2cnccn2)cc1 (stereo unspecified)	none (no result: OX1R antag-1, CHO parental Ca, OX1R antag-2, GPR7 antagonist)
COc1cc(C(=O)NCCNc2nc3c(C)cccc3cc2C#N)cc(OC)c1OC	none (no result: OX1R antag-1, CHO parental Ca, OX1R antag-2, GPR7 antagonist)
COc1ccc(C(=O)NNC(=S)Nc2ccccc2)cc1	none
COc1ccccc1C(=O)N/C(=C\c1cn(C)c2ccccc12)C(=O)N1CCCC1	OX1R antag-1 50
CC1CCC2(CC1)NC(=O)N(CC(=O)NC(=O)Nc1ccc3c(c1)OCCO3)C2=O (stereo unspecified)	GPR7 antagonist 20
Cc1sc2ncnc(N3CCC(C(=O)Nc4ccccc4C(C)(C)C)CC3)c2c1C	none (no result: GPR7 antagonist)
COc1ccc(OC)c(Nc2cc(C)c3ccccc3n2)c1	none
COc1ccc(CNC(=O)C2(C)Cc3c(-c4ccccc4)ccnc3O2)cc1OC (stereo unspecified)	none (no result: OX1R antag-1, CHO parental Ca, OX1R antag-2, GPR7 antagonist)
CCc1noc(C)c1C(=O)NCCN1C(=O)S/C(=C\c2ccc(OC)cc2)C1=O	OX1R antag-1 58 (no result: GPR7 antagonist)
CCCCCCCNC(=O)c1ccc(N2CCC3(CC2)OCCO3)c([N+](=O)[O-])c1	none
O=C(c1cc(-c2ccncc2)nc2ccccc12)N1CCOCC1	none (no result: OX1R antag-1, CHO parental Ca, OX1R antag-2, GPR7 antagonist)
CN(C(=O)c1ccccc1OCc1ccc(Cl)cc1)c1ccccc1	none
O=C(O)CCNc1cc(N2CCN(C(=O)c3ccco3)CC2)c2noc3c2c1C(=O)c1ccccc1-3	OX1R antag-1 76
CC1CCCN(CCCNC(=O)C2CCC(CNS(=O)(=O)c3cccc4nsnc34)CC2)C1 (stereo unspecified)	OX1R antag-1 48 (no result: TAAR1 ag, TAAR1 antagonist)
Cc1c(NC(=O)c2ccc([N+](=O)[O-])o2)cccc1-c1nc2ncccc2o1	OX1R antag-1 63.4
